According to ChEMBL document CHEMBL1131243, “Structure-activity relationships of the 7-substituents of 5,4'-diamino-6,8,3'-trifluoroflavone, a potent antitumor agent” (J Med Chem, 1998):

Assays:
[1] = test system: MCF7; experiment: In vitro cytotoxicity against MCF-7 cell lines, treated for 3 days then uptake of neutral red dye was measured; format: functional, cell-based; settings: Homo sapiens, MCF7, 72 h
[2] = test system: HeLa; experiment: In vitro cytotoxicity against HeLa S3 cell lines, treated for 3 days then uptake of neutral red dye was measured; format: functional, cell-based; settings: Homo sapiens, 72 h
[3] = test system: Mus musculus; experiment: Compound was tested for percentage Body weight change in vivo against MCF-7 cells implanted into Nude Mice, Dosage 12.5(mg/kg); format: functional, MCF7
How it was run: (§1)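 Female nude mice carried MCF-7 implants, with tumor growth stimulated by estradiol propionate given on the first dosing day. Mice with tumors of 25–200 mm³ were selected 20 days after transplantation (n = 5). Compound was given orally on days 0–4 and 7–11. Tumor length and width were measured on days 0, 4, 7, 11, 14 and 18. T/C is V/V0 treated over control; body weight change in %.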

[4] = test system: Mus musculus; experiment: Ratio of tumor growth rate of the drug-treated group relative to that of the control group at a dose of 12.5 mg/kg; format: functional; how it was run: as §1
[5] = test system: Mus musculus; experiment: Ratio of tumor growth rate of the drug-treated group relative to that of the control group at a dose of 25 mg/kg; format: functional; how it was run: as §1
[6] = test system: Mus musculus; experiment: Compound was tested for percentage Body weight change in vivo against MCF-7 cells implanted into Nude Mice, Dosage 63(mg/kg); format: functional, MCF7; settings: in the assay text read “Dosage 6.3(mg/kg)” for “Dosage 63(mg/kg)”; how it was run: as §1
[7] = test system: Mus musculus; experiment: Compound was tested for percentage Body weight change in vivo against MCF-7 cells implanted into Nude Mice, Dosage 25(mg/kg); format: functional, MCF7; how it was run: as §1
[8] = test system: Mus musculus; experiment: Ratio of tumor growth rate of the drug-treated group relative to that of the control group at a dosw of 50 mg/kg; format: functional; how it was run: as §1
[9] = test system: Mus musculus; experiment: Compound was tested for percentage Body weight change in vivo against MCF-7 cells implanted into Nude Mice, Dosage 50 (mg/kg); format: functional, MCF7; how it was run: as §1
[10] = test system: Mus musculus; experiment: Ratio of tumor growth rate of the drug-treated group relative to that of the control group at a dosw of 63 mg/kg; format: functional; settings: dose 6.3 mg/kg; in the assay text read “6.3 mg/kg” for “63 mg/kg”; how it was run: as §1
[11] = test system: HeLa S3 (Homo sapiens); experiment: Compound was tested for in vitro Cytotoxicity against HeLa S3 cell lines which were treated for 3 days and uptake of neutral red dye was measured; settings: HeLa S3, 72 h
[12] = test system: Mus musculus; experiment: Ratio of tumor growth rate of the drug-treated group relative to that of the control group at a dose of 50 mg/kg; format: functional; how it was run: as §1
[13] = test system: Mus musculus; experiment: Compound was tested for percentage Body weight change in vivo against MCF-7 cells implanted into Nude Mice, Dosage 50(mg/kg); format: functional, MCF7; how it was run: as §1
[14] = test system: Mus musculus; experiment: Ratio of tumor growth rate of the drug-treated group relative to that of the control group at a dose of 6.3 mg/kg; format: functional; how it was run: as §1
[15] = test system: Mus musculus; experiment: Compound was tested for percentage Body weight change in vivo against MCF-7 cells implanted into Nude Mice, Dosage 6.3(mg/kg); format: functional, MCF7; how it was run: as §1
[16] = test system: Mus musculus; experiment: Compound was tested for percentage Body weight change in vivo against MCF-7 cells implanted into Nude Mice, Dosage 25 (mg/kg); format: functional, MCF7; how it was run: as §1
[17] = test system: Mus musculus; experiment: Ratio of tumor growth rate of the drug-treated group relative to that of the control group at a dosw of 25 mg/kg; format: functional; how it was run: as §1
[18] = test system: Mus musculus; experiment: Compound was tested for percentage Body weight change in vivo against MCF-7 cells implanted into Nude Mice, Dosage 3.1(mg/kg); format: functional, MCF7; how it was run: as §1
[19] = test system: Mus musculus; experiment: Ratio of tumor growth rate of the drug-treated group relative to that of the control group at a dose of 3.1 mg/kg; format: functional; how it was run: as §1
[20] = test system: Mus musculus; experiment: Compound was tested for percentage Body weight change in vivo against MCF-7 cells implanted into Nude Mice, Dosage (mg/kg); format: functional, MCF7; how it was run: as §1
[21] = test system: Mus musculus; experiment: Ratio of tumor growth rate of the drug-treated group relative to that of the control group at a dosw of 6.3 mg/kg; format: functional; how it was run: as §1

SMILES: COc1c(F)c(N)c2c(=O)cc(-c3ccc(N)c(F)c3)oc2c1F
- IC50 [1]: 0.1 µM
- IC50 [2]: 34 µM

SMILES: CN(C)c1c(F)c(N)c2c(=O)cc(-c3ccc(N)c(F)c3)oc2c1F
- Body weight change [3]: -19%
- IC50 [1]: 0.039 µM
- IC50 [2]: > 100 µM
- T/C min [4]: 39%

SMILES: NCc1c(F)c(N)c2c(=O)cc(-c3ccc(N)c(F)c3)oc2c1F
- T/C min [5]: 11%
- Body weight change [6]: -5.8%
- Body weight change [7]: -8.5%
- T/C min [8]: 1.1%
- IC50 [1]: 0.026 µM
- IC50 [2]: 8.8 µM
- Body weight change [9]: -11%
- T/C min [10]: 60%

SMILES: CCCCc1c(F)c(N)c2c(=O)cc(-c3ccc(N)c(F)c3)oc2c1F
- IC50 [1]: 8.8 µM
- IC50 [2]: > 100 µM

SMILES: CCCCCC(=O)NCc1c(F)c(N)c2c(=O)cc(-c3ccc(N)c(F)c3)oc2c1F
- IC50 [11]: > 100 µM
- T/C min [12]: 76%
- IC50 [1]: 0.34 µM
- Body weight change [13]: 0%

SMILES: Cc1c(F)c(N)c2c(=O)cc(-c3ccc(N)c(F)c3)oc2c1F [AMINOFLAVONE]
- T/C min [14]: 55%
- Body weight change [3]: -11%
- Body weight change [15]: -8.7%
- IC50 [1]: 0.013 µM
- IC50 [2]: > 100 µM
- T/C min [4]: 11%

SMILES: CCOC(=O)c1c(F)c(N)c2c(=O)cc(-c3ccc(N)c(F)c3)oc2c1F
- IC50 [1]: 1.4 µM
- IC50 [2]: > 100 µM

SMILES: CCCCCCCCCC(=O)OCc1c(F)c(N)c2c(=O)cc(-c3ccc(N)c(F)c3)oc2c1F
- T/C min [5]: 13%
- Body weight change [7]: -5%
- IC50 [1]: 0.1 µM
- IC50 [2]: > 100 µM

SMILES: Nc1ccc(-c2cc(=O)c3c(N)c(F)cc(F)c3o2)cc1F
- Body weight change [16]: -7.4%
- T/C min [5]: 11%
- IC50 [1]: 0.04 µM
- IC50 [2]: > 100 µM

SMILES: C[S+]([O-])c1c(F)c(N)c2c(=O)cc(-c3ccc(N)c(F)c3)oc2c1F (stereo not given)
- IC50 [1]: 2.5 µM
- IC50 [2]: > 100 µM

SMILES: Nc1ccc(-c2cc(=O)c3c(N)c(F)c(O)c(F)c3o2)cc1F
- IC50 [1]: > 10 µM
- IC50 [2]: > 100 µM

SMILES: CN(C)CCC(=O)OCc1c(F)c(N)c2c(=O)cc(-c3ccc(N)c(F)c3)oc2c1F
- T/C min [17]: 4.1%
- Body weight change [7]: -12%
- IC50 [1]: 0.019 µM
- IC50 [2]: 11 µM

SMILES: CN(C)CCCOCc1c(F)c(N)c2c(=O)cc(-c3ccc(N)c(F)c3)oc2c1F
- IC50 [1]: > 10 µM
- IC50 [2]: 12 µM

SMILES: Nc1ccc(-c2cc(=O)c3c(N)c(F)c(Br)c(F)c3o2)cc1F
- IC50 [1]: 0.16 µM
- IC50 [2]: > 100 µM

SMILES: Nc1ccc(-c2cc(=O)c3c(N)c(F)c(N)c(F)c3o2)cc1F
- T/C min [14]: 26%
- Body weight change [18]: 5.7%
- Body weight change [3]: -22%
- Body weight change [15]: -13%
- IC50 [1]: 0.0077 µM
- IC50 [2]: 19 µM
- T/C min [19]: 55%
- T/C min [4]: 18%

SMILES: [N-]=[N+]=Nc1c(F)c(N)c2c(=O)cc(-c3ccc(N)c(F)c3)oc2c1F
- IC50 [1]: 0.46 µM
- IC50 [2]: 1.2 µM

SMILES: CN(C)Cc1c(F)c(N)c2c(=O)cc(-c3ccc(N)c(F)c3)oc2c1F
- T/C min [17]: 16%
- Body weight change [7]: -17%
- IC50 [1]: 0.072 µM
- IC50 [2]: 8.9 µM

SMILES: CCc1c(F)c(N)c2c(=O)cc(-c3ccc(N)c(F)c3)oc2c1F
- IC50 [1]: 0.13 µM
- IC50 [2]: > 100 µM

SMILES: CCCCCCOCc1c(F)c(N)c2c(=O)cc(-c3ccc(N)c(F)c3)oc2c1F
- IC50 [1]: 7.1 µM
- IC50 [2]: > 100 µM

SMILES: CCCCCC(=O)OCc1c(F)c(N)c2c(=O)cc(-c3ccc(N)c(F)c3)oc2c1F
- T/C min [5]: 0.8%
- T/C min [14]: 27%
- Body weight change [7]: -7.9%
- Body weight change [3]: -8.4%
- Body weight change [15]: -5.9%
- IC50 [1]: 0.16 µM
- IC50 [2]: 34 µM
- T/C min [4]: 7.9%

SMILES: CCCCCCCCCCCCCCCCCC(=O)OCc1c(F)c(N)c2c(=O)cc(-c3ccc(N)c(F)c3)oc2c1F
- T/C min [5]: 20%
- Body weight change [7]: -4.8%
- IC50 [1]: > 10 µM
- IC50 [2]: > 100 µM

SMILES: CN(C)CCOCc1c(F)c(N)c2c(=O)cc(-c3ccc(N)c(F)c3)oc2c1F
- T/C min [8]: 57%
- IC50 [1]: > 10 µM
- Body weight change [13]: -7.9%
- IC50 [2]: 4.6 µM

SMILES: CCC(=O)OCc1c(F)c(N)c2c(=O)cc(-c3ccc(N)c(F)c3)oc2c1F
- T/C min [5]: 79%
- IC50 [1]: 0.13 µM
- Body weight change [20]: -2.4%
- IC50 [2]: 69 µM

SMILES: CN(C)CC(=O)OCc1c(F)c(N)c2c(=O)cc(-c3ccc(N)c(F)c3)oc2c1F
- T/C min [5]: 4%
- T/C min [12]: 1%
- Body weight change [7]: -9%
- Body weight change [15]: -4.8%
- T/C min [21]: 68%
- IC50 [1]: 0.026 µM
- Body weight change [13]: -11%
- IC50 [2]: 9.2 µM

SMILES: Nc1ccc(-c2cc(=O)c3c(N)c(F)c(C(=O)O)c(F)c3o2)cc1F
- IC50 [1]: > 10 µM
- IC50 [2]: > 100 µM

SMILES: CCCCCCc1c(F)c(N)c2c(=O)cc(-c3ccc(N)c(F)c3)oc2c1F
- IC50 [1]: > 10 µM
- IC50 [2]: 21 µM

SMILES: CSc1c(F)c(N)c2c(=O)cc(-c3ccc(N)c(F)c3)oc2c1F
- IC50 [1]: 0.19 µM
- IC50 [2]: > 100 µM

SMILES: CS(=O)(=O)c1c(F)c(N)c2c(=O)cc(-c3ccc(N)c(F)c3)oc2c1F
- IC50 [1]: > 10 µM
- IC50 [2]: > 100 µM

SMILES: Nc1ccc(-c2cc(=O)c3c(N)c(F)c(Cl)c(F)c3o2)cc1F
- IC50 [1]: 0.21 µM
- IC50 [2]: > 100 µM

SMILES: CC(=O)OCc1c(F)c(N)c2c(=O)cc(-c3ccc(N)c(F)c3)oc2c1F
- T/C min [5]: 6.1%
- T/C min [12]: 11%
- Body weight change [7]: -5.9%
- IC50 [1]: 0.026 µM
- Body weight change [13]: -4.5%
- IC50 [2]: 4.9 µM

SMILES: CN(C)CCOc1c(F)c(N)c2c(=O)cc(-c3ccc(N)c(F)c3)oc2c1F
- IC50 [1]: 1.4 µM
- IC50 [2]: 1.5 µM

SMILES: Nc1ccc(-c2cc(=O)c3c(N)c(F)c(CO)c(F)c3o2)cc1F
- T/C min [5]: 17%
- T/C min [12]: 1.6%
- Body weight change [7]: -4%
- IC50 [1]: 0.062 µM
- Body weight change [13]: -6.7%
- IC50 [2]: 24 µM

SMILES: CN(C)CCCC(=O)OCc1c(F)c(N)c2c(=O)cc(-c3ccc(N)c(F)c3)oc2c1F
- T/C min [17]: 15%
- Body weight change [7]: -8.4%
- IC50 [1]: 0.029 µM
- IC50 [2]: 4.5 µM

SMILES: COCc1c(F)c(N)c2c(=O)cc(-c3ccc(N)c(F)c3)oc2c1F
- T/C min [8]: 89%
- IC50 [1]: 0.046 µM
- Body weight change [13]: 0%
- IC50 [2]: > 100 µM

SMILES: C[N+](C)(C)Cc1c(F)c(N)c2c(=O)cc(-c3ccc(N)c(F)c3)oc2c1F
- IC50 [1]: 3.1 µM
- IC50 [2]: 32 µM

SMILES: CCCOCc1c(F)c(N)c2c(=O)cc(-c3ccc(N)c(F)c3)oc2c1F
- IC50 [1]: 1.2 µM
- IC50 [2]: 78 µM
